From ChEMBL document CHEMBL4118021, “Studies of TAK1-centered polypharmacology with novel covalent TAK1 inhibitors” (Bioorg Med Chem, 2017)
Activity calls are given as the source filed them. The rule behind the calls is not given here.

Key:
[1] = target: Serine/threonine-protein kinase ATR (Homo sapiens) (UniProt Q13535); experiment: Inhibition of ATR in human SKCO1 cells at 1 uM after 4 hrs using biotin labeled FYIMMCKPK probe by mass-spectrometric analysis relative to control; type: cell-based
[2] = target: Tyrosine-protein kinase Fyn (Homo sapiens) (UniProt P06241); experiment: Inhibition of FYN in human SKCO1 cells at 1 uM after 4 hrs using biotin labeled QGAKFPIKWTAPEAALYGR probe by mass-spectrometric analysis relative to control; type: cell-based
[3] = target: Proto-oncogene tyrosine-protein kinase Src (Homo sapiens) (UniProt P12931); experiment: Inhibition of SRC in human SKCO1 cells at 1 uM after 4 hrs using biotin labeled QGAKFPIKWTAPEAALYGR probe by mass-spectrometric analysis relative to control; type: cell-based
[4] = target: Dual specificity mitogen-activated protein kinase kinase 1 (Homo sapiens) (UniProt Q02750); experiment: Inhibition of MAP2K1 in human SKCO1 cells at 1 uM after 4 hrs using biotin labeled DVKPSNILVNSR probe by mass-spectrometric analysis relative to control; type: cell-based
Procedure, shortened: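 Live SK-CO-1 cells treated 4 h at 1 μM (DMSO control); cells lysed and lysates labeled with lysine-reactive ATP/ADP-biotin probe (KiNativ); probe-labeled kinase peptides quantified by mass spectrometry; inhibition expressed as percent reduction in probe-dependent recovery versus DMSO-treated cells.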

[5] = target: T1, Dual specificity mitogen-activated protein kinase kinase 4 (Homo sapiens) (UniProt P45985); experiment: Inhibition of MAP2K4 in human SKCO1 cells at 1 uM after 4 hrs using biotin labeled DIKPSNILLDR probe by mass-spectrometric analysis relative to control; type: cell-based
T1 sequence (whole entry): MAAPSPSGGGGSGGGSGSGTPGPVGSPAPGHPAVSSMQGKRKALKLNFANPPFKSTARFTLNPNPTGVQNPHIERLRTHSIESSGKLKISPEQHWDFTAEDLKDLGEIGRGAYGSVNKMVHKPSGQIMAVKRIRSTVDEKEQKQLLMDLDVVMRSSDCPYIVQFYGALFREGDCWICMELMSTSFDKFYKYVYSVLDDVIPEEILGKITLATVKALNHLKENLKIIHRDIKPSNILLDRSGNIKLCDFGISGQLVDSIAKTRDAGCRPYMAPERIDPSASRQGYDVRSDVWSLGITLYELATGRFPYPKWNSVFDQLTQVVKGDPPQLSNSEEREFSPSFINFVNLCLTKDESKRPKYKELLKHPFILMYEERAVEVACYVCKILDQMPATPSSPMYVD

[6] = target: Serine/threonine-protein kinase greatwall (Homo sapiens) (UniProt Q96GX5); experiment: Inhibition of MASTL in human SKCO1 cells at 1 uM after 4 hrs using biotin labeled LYAVKVVK probe by mass-spectrometric analysis relative to control; type: cell-based
[7] = target: Serine/threonine-protein kinase Nek6 (Homo sapiens) (UniProt Q9HC98); experiment: Inhibition of NEK6 in human SKCO1 cells at 1 uM after 4 hrs using biotin labeled TVALKK probe by mass-spectrometric analysis relative to control; type: cell-based
[8] = target: Mitogen-activated protein kinase 14 (Homo sapiens) (UniProt Q16539); experiment: Inhibition of p38a in human SKCO1 cells at 1 uM after 4 hrs using biotin labeled QELNKTIWEVPER probe by mass-spectrometric analysis relative to control; type: cell-based
Procedure, shortened: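 Live SK-CO-1 cells were treated at 1 μM for 4 h alongside DMSO controls, then lysed. Lysates were labelled with a lysine-reactive ATP or ADP-biotin probe, and probe-dependent peptide recovery was quantified by mass spectrometry. Inhibition (%) is relative to DMSO-treated cells.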

[9] = target: Phosphatidylinositol 5-phosphate 4-kinase type-2 alpha (Homo sapiens) (UniProt P48426); experiment: Inhibition of PIP4K2A in human SKCO1 cells at 1 uM after 4 hrs using biotin labeled AKELPTLKDNDFINEGQK probe by mass-spectrometric analysis relative to control; type: cell-based
SW-620 = experiment: Antiproliferative activity against human SW620 cells harboring KRAS G12V mutant after 72 hrs by CellTiter-Glo assay; type: functional, cell-based; conditions: SW-620, 72 h
SK-CO-1 = experiment: Antiproliferative activity against human SKCO1 cells harboring KRAS G12V mutant after 72 hrs by CellTiter-Glo assay; type: functional, cell-based; conditions: SK-CO-1, 72 h
[10] = Antiproliferative activity against human URMC6 cells harboring wild type KRAS after 72 hrs by CellTiter-Glo assay; type: functional, cell-based
NCI-H23 = experiment: Antiproliferative activity against human NCI-H23 cells harboring KRAS G12C mutant after 72 hrs by CellTiter-Glo assay; type: functional, cell-based
Procedure, shortened: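 NCI-H23 or NCI-H358 cells seeded at 2000 cells/well and grown 48 h before drug. Varying doses were added and cells incubated 72 h. Viability was read as CellTiter-Glo luminescence, and growth-inhibition IC50 was calculated from dose-response curves.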

[11] = target: T2, Mitogen-activated protein kinase kinase kinase 7 (Homo sapiens) (UniProt O43318); conditions: NCI-H358, 1 uM
T2 sequence (whole entry): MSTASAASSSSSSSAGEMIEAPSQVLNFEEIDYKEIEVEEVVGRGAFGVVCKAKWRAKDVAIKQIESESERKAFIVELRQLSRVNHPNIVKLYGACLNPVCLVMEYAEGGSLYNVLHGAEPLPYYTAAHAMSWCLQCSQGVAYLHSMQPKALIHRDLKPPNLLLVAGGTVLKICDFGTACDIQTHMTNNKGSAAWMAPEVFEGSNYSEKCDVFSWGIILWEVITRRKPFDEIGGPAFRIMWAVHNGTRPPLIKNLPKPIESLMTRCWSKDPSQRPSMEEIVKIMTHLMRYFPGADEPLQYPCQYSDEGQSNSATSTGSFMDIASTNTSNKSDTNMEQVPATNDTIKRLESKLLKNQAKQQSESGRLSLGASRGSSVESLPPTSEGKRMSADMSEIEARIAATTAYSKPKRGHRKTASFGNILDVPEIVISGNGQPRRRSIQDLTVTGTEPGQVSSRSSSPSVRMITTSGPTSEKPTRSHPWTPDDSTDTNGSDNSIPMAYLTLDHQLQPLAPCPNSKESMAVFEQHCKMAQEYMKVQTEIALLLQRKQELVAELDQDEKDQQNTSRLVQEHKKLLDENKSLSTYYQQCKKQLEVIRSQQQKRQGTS

[12] = target: Mitogen-activated protein kinase 3 (Homo sapiens) (UniProt P27361); experiment: Inhibition of Erk1 in human SKCO1 cells at 1 uM after 4 hrs using biotin labeled DLKPSNLLINTTCDLK probe by mass-spectrometric analysis relative to control; type: cell-based
[13] = target: Mitogen-activated protein kinase 8 (Homo sapiens) (UniProt P45983); experiment: Inhibition of JNK1 in human SKCO1 cells at 1 uM after 4 hrs using biotin labeled DLKPSNIVVK probe by mass-spectrometric analysis relative to control; type: cell-based
[14] = target: T3, Mitogen-activated protein kinase kinase kinase 7 (Homo sapiens, UniProt O43318); experiment: Inhibition of TAK1 (unknown origin) by LanthaScreen assay
T3 sequence (O43318 whole entry): T2 sequence (whole entry)

NALM-6 = experiment: Antiproliferative activity against human NALM6 cells harboring NARS A146T mutant at […] to […] nM after 72 hrs by CellTiter-Glo assay; type: functional, cell-based
HEL = experiment: Antiproliferative activity against human HEL cells at […] to […] nM after 72 hrs by CellTiter-Glo assay; type: functional, cell-based

Phosphatidylinositol 5-phosphate 4-kinase type-2 alpha (Homo sapiens), sequence (P48426 whole entry): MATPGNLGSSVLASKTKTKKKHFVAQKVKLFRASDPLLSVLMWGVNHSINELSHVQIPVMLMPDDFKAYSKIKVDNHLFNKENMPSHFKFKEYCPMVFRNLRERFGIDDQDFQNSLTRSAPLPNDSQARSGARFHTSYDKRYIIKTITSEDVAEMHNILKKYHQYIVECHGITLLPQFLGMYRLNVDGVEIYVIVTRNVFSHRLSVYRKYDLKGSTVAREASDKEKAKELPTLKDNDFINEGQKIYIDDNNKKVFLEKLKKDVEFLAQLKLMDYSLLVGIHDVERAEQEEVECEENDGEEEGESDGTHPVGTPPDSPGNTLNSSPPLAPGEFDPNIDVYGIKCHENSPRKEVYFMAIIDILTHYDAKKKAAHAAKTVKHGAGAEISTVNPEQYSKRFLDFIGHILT
Mitogen-activated protein kinase 8 (Homo sapiens), sequence (P45983 whole entry): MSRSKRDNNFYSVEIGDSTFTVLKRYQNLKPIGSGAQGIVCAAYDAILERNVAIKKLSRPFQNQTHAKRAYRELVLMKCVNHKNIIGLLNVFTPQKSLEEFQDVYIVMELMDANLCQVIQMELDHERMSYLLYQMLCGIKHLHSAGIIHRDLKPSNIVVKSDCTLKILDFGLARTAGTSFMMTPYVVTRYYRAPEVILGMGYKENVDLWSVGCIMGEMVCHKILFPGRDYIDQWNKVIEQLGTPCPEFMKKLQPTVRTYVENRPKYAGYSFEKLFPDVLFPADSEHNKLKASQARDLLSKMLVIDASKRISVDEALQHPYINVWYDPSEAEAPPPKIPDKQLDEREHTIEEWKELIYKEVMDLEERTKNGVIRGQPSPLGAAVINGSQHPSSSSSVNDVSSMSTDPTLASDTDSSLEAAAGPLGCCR
Tyrosine-protein kinase Fyn (Homo sapiens), sequence (P06241 2-537 limits assumed): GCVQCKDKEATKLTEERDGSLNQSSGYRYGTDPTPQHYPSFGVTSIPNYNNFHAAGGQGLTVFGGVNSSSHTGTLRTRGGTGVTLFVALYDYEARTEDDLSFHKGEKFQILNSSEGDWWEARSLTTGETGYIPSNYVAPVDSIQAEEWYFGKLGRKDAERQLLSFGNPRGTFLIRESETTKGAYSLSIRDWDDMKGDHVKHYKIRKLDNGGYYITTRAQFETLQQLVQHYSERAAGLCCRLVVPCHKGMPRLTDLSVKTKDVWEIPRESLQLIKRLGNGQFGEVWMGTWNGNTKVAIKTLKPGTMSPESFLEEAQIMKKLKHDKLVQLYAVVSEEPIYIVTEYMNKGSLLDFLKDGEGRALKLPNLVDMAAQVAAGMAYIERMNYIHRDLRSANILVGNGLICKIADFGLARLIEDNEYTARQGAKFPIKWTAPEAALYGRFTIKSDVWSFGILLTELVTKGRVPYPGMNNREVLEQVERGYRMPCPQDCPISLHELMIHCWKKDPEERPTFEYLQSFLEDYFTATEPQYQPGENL
Mitogen-activated protein kinase 3 (Homo sapiens), sequence (P27361 whole entry): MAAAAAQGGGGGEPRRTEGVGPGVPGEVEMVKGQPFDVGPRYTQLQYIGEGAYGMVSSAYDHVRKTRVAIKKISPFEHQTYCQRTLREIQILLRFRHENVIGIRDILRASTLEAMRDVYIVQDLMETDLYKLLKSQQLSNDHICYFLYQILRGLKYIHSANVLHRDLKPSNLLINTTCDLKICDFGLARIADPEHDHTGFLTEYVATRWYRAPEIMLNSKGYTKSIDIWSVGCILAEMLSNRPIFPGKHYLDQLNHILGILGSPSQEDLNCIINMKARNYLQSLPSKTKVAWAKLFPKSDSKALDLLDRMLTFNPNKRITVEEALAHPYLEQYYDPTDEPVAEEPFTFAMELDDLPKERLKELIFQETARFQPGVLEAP
Mitogen-activated protein kinase 14 (Homo sapiens), sequence (Q16539 whole entry): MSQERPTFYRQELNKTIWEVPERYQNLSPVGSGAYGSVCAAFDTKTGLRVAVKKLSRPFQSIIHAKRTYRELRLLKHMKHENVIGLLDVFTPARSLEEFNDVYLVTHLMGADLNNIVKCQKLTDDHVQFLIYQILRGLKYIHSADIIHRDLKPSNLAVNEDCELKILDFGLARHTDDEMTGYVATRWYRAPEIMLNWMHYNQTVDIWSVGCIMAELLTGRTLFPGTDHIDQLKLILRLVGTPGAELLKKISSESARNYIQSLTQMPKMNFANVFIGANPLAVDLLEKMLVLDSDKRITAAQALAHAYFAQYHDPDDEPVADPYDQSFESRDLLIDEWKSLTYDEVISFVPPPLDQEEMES
Serine/threonine-protein kinase Nek6 (Homo sapiens), sequence (Q9HC98 whole entry): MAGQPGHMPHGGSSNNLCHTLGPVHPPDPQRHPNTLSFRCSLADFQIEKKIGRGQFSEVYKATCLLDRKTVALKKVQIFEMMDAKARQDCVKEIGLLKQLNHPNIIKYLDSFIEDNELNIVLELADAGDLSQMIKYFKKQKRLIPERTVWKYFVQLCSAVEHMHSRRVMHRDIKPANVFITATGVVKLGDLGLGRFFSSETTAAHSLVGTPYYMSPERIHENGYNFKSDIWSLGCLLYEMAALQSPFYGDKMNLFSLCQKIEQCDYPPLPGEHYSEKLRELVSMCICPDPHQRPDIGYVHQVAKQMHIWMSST
Serine/threonine-protein kinase ATR (Homo sapiens), sequence (Q13535 whole entry, looked up): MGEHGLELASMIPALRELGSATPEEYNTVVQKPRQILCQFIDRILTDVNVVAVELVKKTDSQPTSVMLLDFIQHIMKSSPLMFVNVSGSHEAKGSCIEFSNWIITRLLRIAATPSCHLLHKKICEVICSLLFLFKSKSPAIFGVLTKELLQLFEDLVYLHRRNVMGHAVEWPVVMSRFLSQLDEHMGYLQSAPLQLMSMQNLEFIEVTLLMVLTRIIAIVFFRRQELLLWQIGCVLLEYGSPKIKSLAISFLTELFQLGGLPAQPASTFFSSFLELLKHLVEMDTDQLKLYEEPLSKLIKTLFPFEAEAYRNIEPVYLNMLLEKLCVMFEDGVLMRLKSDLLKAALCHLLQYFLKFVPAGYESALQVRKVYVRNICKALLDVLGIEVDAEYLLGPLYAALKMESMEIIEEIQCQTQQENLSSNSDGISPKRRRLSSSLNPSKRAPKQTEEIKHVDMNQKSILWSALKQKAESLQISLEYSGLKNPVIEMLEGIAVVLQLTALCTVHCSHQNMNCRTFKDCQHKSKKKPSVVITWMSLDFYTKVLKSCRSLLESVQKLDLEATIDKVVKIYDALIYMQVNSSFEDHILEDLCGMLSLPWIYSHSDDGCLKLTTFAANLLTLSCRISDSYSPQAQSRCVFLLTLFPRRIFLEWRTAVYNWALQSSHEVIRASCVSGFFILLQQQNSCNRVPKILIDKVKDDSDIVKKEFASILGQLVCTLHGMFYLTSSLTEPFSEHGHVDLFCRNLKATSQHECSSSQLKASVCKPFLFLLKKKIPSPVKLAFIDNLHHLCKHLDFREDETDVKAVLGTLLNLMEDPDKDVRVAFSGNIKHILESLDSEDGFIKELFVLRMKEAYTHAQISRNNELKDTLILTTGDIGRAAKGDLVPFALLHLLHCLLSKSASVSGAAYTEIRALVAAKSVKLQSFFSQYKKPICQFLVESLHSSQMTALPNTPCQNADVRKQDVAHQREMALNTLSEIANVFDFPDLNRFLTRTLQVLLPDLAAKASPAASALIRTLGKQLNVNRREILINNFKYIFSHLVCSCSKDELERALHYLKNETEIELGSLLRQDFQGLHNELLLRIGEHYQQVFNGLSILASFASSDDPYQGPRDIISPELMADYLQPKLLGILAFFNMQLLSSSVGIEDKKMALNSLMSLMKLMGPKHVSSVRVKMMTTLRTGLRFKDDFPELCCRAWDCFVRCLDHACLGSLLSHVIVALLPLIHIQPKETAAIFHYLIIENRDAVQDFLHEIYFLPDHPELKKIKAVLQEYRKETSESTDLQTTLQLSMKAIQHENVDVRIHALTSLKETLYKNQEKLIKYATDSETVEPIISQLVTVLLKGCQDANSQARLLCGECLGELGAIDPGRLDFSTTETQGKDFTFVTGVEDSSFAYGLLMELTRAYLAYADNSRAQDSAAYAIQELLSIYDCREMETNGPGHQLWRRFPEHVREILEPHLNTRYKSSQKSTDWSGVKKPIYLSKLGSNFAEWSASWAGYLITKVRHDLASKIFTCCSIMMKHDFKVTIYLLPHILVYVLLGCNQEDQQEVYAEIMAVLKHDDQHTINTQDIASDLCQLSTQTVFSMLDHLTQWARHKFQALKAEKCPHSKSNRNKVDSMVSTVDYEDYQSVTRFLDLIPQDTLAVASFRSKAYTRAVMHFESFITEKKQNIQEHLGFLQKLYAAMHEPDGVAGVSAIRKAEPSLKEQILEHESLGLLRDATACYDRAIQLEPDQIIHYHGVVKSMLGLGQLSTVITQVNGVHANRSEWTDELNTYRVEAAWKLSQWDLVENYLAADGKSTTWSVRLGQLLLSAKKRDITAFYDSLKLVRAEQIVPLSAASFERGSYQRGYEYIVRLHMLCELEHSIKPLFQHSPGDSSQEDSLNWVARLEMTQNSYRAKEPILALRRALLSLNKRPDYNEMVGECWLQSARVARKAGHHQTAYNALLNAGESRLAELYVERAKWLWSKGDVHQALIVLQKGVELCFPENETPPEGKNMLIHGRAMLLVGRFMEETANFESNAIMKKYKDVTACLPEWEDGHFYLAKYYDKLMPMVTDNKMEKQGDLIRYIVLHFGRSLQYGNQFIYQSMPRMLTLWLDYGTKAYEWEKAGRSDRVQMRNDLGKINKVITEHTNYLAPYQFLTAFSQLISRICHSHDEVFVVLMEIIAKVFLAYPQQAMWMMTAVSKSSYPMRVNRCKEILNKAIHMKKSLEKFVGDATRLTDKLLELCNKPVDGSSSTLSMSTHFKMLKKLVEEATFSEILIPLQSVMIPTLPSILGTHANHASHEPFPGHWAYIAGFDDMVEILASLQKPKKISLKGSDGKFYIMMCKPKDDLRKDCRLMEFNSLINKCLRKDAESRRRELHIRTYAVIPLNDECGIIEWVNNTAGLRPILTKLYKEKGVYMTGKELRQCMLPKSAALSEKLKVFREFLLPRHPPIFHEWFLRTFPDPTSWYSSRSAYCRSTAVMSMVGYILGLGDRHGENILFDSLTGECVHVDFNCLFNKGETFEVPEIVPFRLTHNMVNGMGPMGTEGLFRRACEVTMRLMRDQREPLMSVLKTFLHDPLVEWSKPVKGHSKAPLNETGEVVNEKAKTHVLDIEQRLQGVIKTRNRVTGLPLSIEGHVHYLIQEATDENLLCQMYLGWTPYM

SMILES	inhibition [1]	inhibition [2]	inhibition [3]	inhibition [4]	inhibition [5]	inhibition [6]	inhibition [7]	inhibition [8]	inhibition [9]	IC50 (SW-620)	IC50 (SK-CO-1)	IC50 [10]	IC50 (NCI-H23; NCI-H23, 72 h)	inhibition [11]	inhibition [12]	inhibition [13]	IC50 [14]	Activity (NALM-6)	Activity (NCI-H23)	Activity (HEL)
COc1cc(O)c2c(c1)/C=C/C[C@H](O)[C@H](O)C(=O)/C=C\C[C@H](C)OC2=O	2%	8.5%	8.5%	95%	26.2%	51.7%	-9.7%	10.2%	16.1%	2.54 µM	0.25 µM	1.45 µM	1 µM	Active						
C=CC(=O)Nc1ccccc1Nc1nc(Nc2ccc(N3CCN(C)CC3)cc2)ncc1Cl	-8.1%				24.9%				2%					Active	5.2%	70%	0.05 µM	inactive	Active	inactive
C=CC(=O)Nc1ccccc1Oc1nc(Nc2cnn(CCOC)c2)ncc1Cl		-0.9%	-0.9%	7.9%		41.3%	-9.9%	12.7%		0.506 µM	0.318 µM	2.62 µM			42.7%	0.8%	0.0024 µM	inactive		inactive
